From publication PMC4418331 (Journal of Clinical Pharmacology, 2015)

Assays:
[1] = Safety and tolerability assessments; type: in vivo, human (postmenopausal women with T2D); details: for Increase in serum amylase concentration / Increase in serum lipase concentration: mean ± SD
How it was run: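 Test compound given subcutaneously once weekly, escalated 0.25 mg for 4 weeks, 0.5 mg for 4 weeks, then 1.0 mg for 5 weeks. A combined oral contraceptive was given once daily for 8 days before escalation and again during the final week. The investigator recorded AEs, both observed and spontaneously reported, with severity graded and relation assessed. Amylase and lipase were measured as change from baseline to end of treatment and to follow-up (5 weeks after last dose), mean ± SD.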

[2] = cited from earlier work
[3] = test system: dipeptidyl peptidase-4 (DPP-4); details: in words; native GLP-1 ref 1; semaglutide ref 12; cited from earlier work
[4] = baseline to end of semaglutide treatment

Molecule	Subjects reporting diarrhea ([1]; 6 subjects, all mild or moderate) [%]	Severe hypoglycemia (ADA classification) ([1]; FPG at study site and self-measured at home)	Increase in serum amylase concentration [1, 4] [U/L]	Increase in serum lipase concentration [1, 4] [U/L]	Increase in serum amylase concentration ([1]; baseline to follow-up) [U/L]	Increase in serum lipase concentration ([1]; baseline to follow-up) [U/L]	Antisemaglutide antibodies ([1]; in vivo)	Changes in ECG or safety laboratory parameters, including calcitonin ([1]; in vivo)	Pancreatitis ([1]; in vivo)	Serum amylase values ≥3x ULN ([1]; in vivo)	Duration of nausea episodes, median ([1]; min, max: 0.01, 95.6) [days]	Injection-site reactions ([1]; s.c. injection)	Subjects reporting TEAEs ([1]; whole study (oral contraceptive and semaglutide periods), 38 of 43 subjects) [%]	Serious AEs ([1]; whole study, n = 43)	Reported t1/2 [2] [h]	Degradation by dipeptidyl peptidase-4 (DPP-4) [3]	Half-life (t1/2) ([2]; in words)
CC[C@H](C)[C@H](NC(=O)[C@H](Cc1ccccc1)NC(=O)[C@H](CCC(=O)O)NC(=O)[C@H](CCCCNC(=O)COCCOCCNC(=O)COCCOCCNC(=O)CC[C@H](NC(=O)CCCCCCCCCCCCCCCCC(=O)O)C(=O)O)NC(=O)[C@H](C)NC(=O)[C@H](C)NC(=O)[C@H](CCC(N)=O)NC(=O)CNC(=O)[C@H](CCC(=O)O)NC(=O)[C@H](CC(C)C)NC(=O)[C@H](Cc1ccc(O)cc1)NC(=O)[C@H](CO)NC(=O)[C@H](CO)NC(=O)[C@@H](NC(=O)[C@H](CC(=O)O)NC(=O)[C@H](CO)NC(=O)[C@@H](NC(=O)[C@H](Cc1ccccc1)NC(=O)[C@@H](NC(=O)CNC(=O)[C@H](CCC(=O)O)NC(=O)C(C)(C)NC(=O)[C@@H](N)Cc1cnc[nH]1)[C@@H](C)O)[C@@H](C)O)C(C)C)C(=O)N[C@@H](C)C(=O)N[C@@H](Cc1c[nH]c2ccccc12)C(=O)N[C@@H](CC(C)C)C(=O)N[C@H](C(=O)N[C@@H](CCCNC(=N)N)C(=O)NCC(=O)N[C@@H](CCCNC(=N)N)C(=O)NCC(=O)O)C(C)C [semaglutide]	14	no cases of severe hypoglycemia were reported	1.5 ± 15.3	9.4 ± 24.3	7.0 ± 14.1	10.7 ± 32.6	No antisemaglutide antibodies were detected in any subject	No clinically meaningful changes were observed	No cases of pancreatitis were reported	No value was ≥3x ULN	3.9	no injection-site reactions were reported	88	No serious AEs were reported	155 to 184	less susceptible to degradation by DPP-4	–
Glucagon-like peptide-1 [native GLP-1, reference compound]	–	–	–	–	–	–	–	–	–	–	–	–	–	–	–	rapidly degraded	very short
